Key:
Format in all cases: protein-complex assay
[1] = biological target: GABA-A receptor; anion channel; test: Binding affinity for Diazepam insensitive (DI) isoform of the benzodiazepine (Bz) binding site on GABAA receptors
How it was run: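 Adult male Sprague-Dawley rat cerebellar membranes (~100 µg; homogenised in 50 mM Tris-citrate pH 7.8, washed by repeated 20000g spins at 4 °C). Incubated 60 min at 0-4 °C, GF/B filtration, scintillation counting. Duplicate assays; Ki.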

[2] = biological target: GABA-A receptor; anion channel; test: Binding affinity for Diazepam sensitive (DS) isoform of the benzodiazepine (Bz) binding site on GABAA receptors
[3] = biological target: GABA-A receptor; anion channel (Rattus norvegicus) (UniProt O09028+P15431+P18506+P18508+P19969+P20236+P23574+P23576+P28471+P28473+P30191+P62813+P63079+P63138+Q91ZM7+Q9ES14); test: Ratio of binding affinity against DI Bz receptor to that of DS Bz receptor

SMILES	Ki [1] [nM]	Ki [2] [nM]	Ratio [3]
CCOC(=O)c1ncn2c1CN(Cc1ccccc1)C(=O)c1cc(Cl)ccc1-2	10.9	13.7	0.8
CCOC(=O)c1ncn2c1CN(C)C(=O)c1c(F)cccc1-2	102	0.8	128
COC(=O)c1ncn2c1CN(C)C(=O)c1cc(F)ccc1-2 [FLUMAZENIL METHYLESTER]	239	3.1	77
CN1Cc2c(C(=O)OC(C)(C)C)ncn2-c2ccc(Cl)cc2C1=O	–	–	0.4
COC(=O)c1ncn2c1CN(C)C(=O)c1sccc1-2	–	–	58
CC(C)(C)OC(=O)c1ncn2c1C1CCCN1C(=O)c1c-2ccc(F)c1Cl (centres undefined)	23.6	1	24
CCCOC(=O)c1ncn2c1CN(C)C(=O)c1sccc1-2	–	–	27
O=C(OCC1CC1)c1ncn2c1C1CCN1C(=O)c1c(Cl)cccc1-2 (centres undefined)	55	0.1	554
CN1Cc2c(C(=O)OC(C)(C)C)ncn2-c2ccccc2C1=O	–	–	19.2
CCOC(=O)c1ncn2c1CN(Cc1ccccc1)C(=O)c1ccccc1-2	112	1.5	75
CCCOC(=O)c1nc(C)n2c1CN=C(c1ccccc1Cl)c1cc(Cl)ccc1-2	–	2.2	–
CC(C)(C)OC(=O)c1ncn2c1C1CCN1C(=O)c1cc(F)ccc1-2 (centres undefined)	16.9	1.8	9
COc1cccc2c1C(=O)N1CCCC1c1c(C(=O)OC(C)(C)C)ncn1-2 (centres undefined)	259	5.1	51
CCOC(=O)c1ncn2c1[C@H]1CCCN1C(=O)c1ccccc1-2	> 1000	> 100	–
COC(=O)c1ncn2c1CN(C)C(=O)c1ccccc1-2	1410	–	224
CCc1cccc2c1C(=O)N1CCCC1c1c(C(=O)OC(C)(C)C)ncn1-2 (centres undefined)	164	1	164
O=C(OCC1CC1)c1ncn2c1C1CCCN1C(=O)c1cc(Cl)ccc1-2 (centres undefined)	81	378	0.22
CC(C)(C)OC(=O)c1ncn2c1C1CCN1C(=O)c1c(Cl)cccc1-2 (centres undefined)	–	1.1	14
C=CCN1Cc2c(C(=O)OCC)ncn2-c2ccccc2C1=O	1130	39.2	29
CC(C)OC(=O)c1ncn2c1CN(C)C(=O)c1cc(Cl)ccc1-2	–	–	0.8
CN1Cc2c(C(=O)OC(C)(C)C)ncn2-c2ccsc2C1=O	–	–	13
CCC(CC)OC(=O)c1ncn2c1CN(C)C(=O)c1cc(Cl)ccc1-2	–	–	4.6

SMILES	Ki [1] [nM]	Ki [2] [nM]	Ratio [3]
CCOC(=O)c1ncn2c1CN(C)C(=O)c1ccccc1-2	–	–	165
CN1Cc2c(C(=O)OCCC(C)(C)C)ncn2-c2ccc(Cl)cc2C1=O	> 1000	–	–
CCOC(=O)c1ncn2c1CN(C)C(=O)c1ccc(Cl)cc1-2	> 10000	> 1000	–
CCOC(=O)c1ncn2c1[C@@H]1CCCN1C(=O)c1ccccc1-2	–	–	50
CCCOC(=O)c1ncn2c1CN=C(c1ccccc1Cl)c1cc(Cl)ccc1-2	1020	1.9	539
Cc1noc(-c2ncn3c2CN(Cc2ccccc2)C(=O)c2cc(Cl)ccc2-3)n1	115	88.4	1.3
CCOC(=O)c1ncn2c1C1CCCN1C(=O)c1cc(Cl)ccc1-2 (centres undefined)	–	–	0.7
CCOC(=O)c1ncn2c1CN(Cc1ccccc1)C(=O)c1c(Cl)cccc1-2	20.2	0.4	51
CC(C)(C)OC(=O)c1ncn2c1C1CCCN1C(=O)c1c(Br)cccc1-2 (centres undefined)	10	0.5	20
CN1Cc2c(C(=O)OCC3CC3)ncn2-c2ccc(Cl)cc2C1=O	–	–	4.1
Cc1noc(-c2ncn3c2CN(Cc2ccccc2)C(=O)c2ccccc2-3)n1	> 10000	907	–
CCCOC(=O)c1ncn2c1CN(C)C(=O)c1cc(Cl)ccc1-2	–	–	1.3
CCOC(=O)c1ncn2c1CN(C)C(=O)c1cccc(Cl)c1-2	> 10000	> 1000	–
O=C(OC1CCCCC1)c1ncn2c1C1CCCN1C(=O)c1cc(Cl)ccc1-2 (centres undefined)	165	391	0.42
Cc1noc(-c2ncn3c2CN(Cc2ccccc2)C(=O)c2c(Cl)cccc2-3)n1	–	7.5	101
CC(C)(C)OC(=O)c1ncn2c1C1CCCN1C(=O)c1cc(Cl)ccc1-2 (centres undefined)	26.8	65.2	0.4
Cc1nnc2n1-c1ccc(Cl)cc1C(c1ccccc1Cl)=NC2 [TRIAZOLAM]	2090	0.8	2610
CN1Cc2c(C(=O)OCC(C)(C)C)ncn2-c2ccc(Cl)cc2C1=O	–	–	0.67
CCOC(=O)c1ncn2c1C1CCN1C(=O)c1c(Cl)cccc1-2 (centres undefined)	34	0.2	170
CCOC(=O)c1ncn2c1C1CCCN1C(=O)c1c(Cl)cccc1-2 (centres undefined)	68.8	0.2	344
Cc1nnc(-c2ncn3c2CN(Cc2ccccc2)C(=O)c2ccccc2-3)o1	> 10000	1210	–
CCOC(=O)c1ncn2c1CN(C)C(=O)c1c(Cl)cccc1-2 [SARMAZENIL]	20	0.2	100

Source: ChEMBL document CHEMBL1127024, “Synthetic and computer-assisted analysis of the structural requirements for selective, high-affinity ligand binding to diazepam-insensitive benzodiazepine receptors” (J Med Chem, 1993)
